{"data": "Measured values pooled from the literature", "EGFR T790M": "Epidermal growth factor receptor (EGFR, Homo sapiens, UniProt P00533, T790M)", "EGFR G719C": "Epidermal growth factor receptor (EGFR, Homo sapiens, UniProt P00533, G719C)", "EGFR L858R": "Epidermal growth factor receptor (EGFR, Homo sapiens, UniProt P00533, L858R)", "EGFR L861Q": "Epidermal growth factor receptor (EGFR, Homo sapiens, UniProt P00533, L861Q)", "EGFR L858R/T790M": "Epidermal growth factor receptor (EGFR, Homo sapiens, UniProt P00533, L858R/T790M)", "EGFR del747-750/T751S": "Epidermal growth factor receptor (EGFR, Homo sapiens, UniProt P00533, del747-750/T751S)", "EGFR G719S": "Epidermal growth factor receptor (EGFR, Homo sapiens, UniProt P00533, G719S)", "note": "Protocols differ between the studies behind these lines."}
{"Compound": "Cc1cnn2ncc(-c3ccnc(N(C)C)n3)c2c1", "target": "EGFR T790M", "read-out": "binding", "concentration": "1 µM", "remaining binding [%]": 100}
{"Compound": "Cc1nc(N2CC[C@@H](O)C2)ncc1-c1cc(C(F)(F)F)cc2[nH]ncc12", "target": "EGFR G719C", "read-out": "cell-free assay", "method": "competition with immobilised ligand", "concentration": "1 µM", "remaining binding [%]": 100}
{"Compound": "COc1ncc2cc3ccccc3nc2c1C#N", "target": "EGFR T790M", "read-out": "cell-free assay", "method": "competition with immobilised ligand", "concentration": "5 µM", "remaining binding [%]": 100}
{"Compound": "c1cnn2ncc(-c3ccnc(N4CCC45COC5)n3)c2c1", "target": "Epidermal growth factor receptor (EGFR, Homo sapiens, UniProt P00533, del752-759)", "read-out": "binding", "concentration": "1 µM", "remaining binding [%]": 67}
{"Compound": "C[C@@H](c1cccc(C#N)c1)n1cc(Cl)cc(C(N)=O)c1=N", "target": "EGFR L858R", "read-out": "cell-free assay", "method": "competition with immobilised ligand", "concentration": "1 µM", "remaining binding [%]": 100}
{"Compound": "CN1CCN(c2ccc(Nc3nccc(-c4ccccc4)n3)cc2C(F)(F)F)CC1", "target": "EGFR L861Q", "read-out": "binding", "concentration": "10 µM", "remaining binding [%]": 94}
{"Compound": "COc1cnc(Nc2cccc(S(N)(=O)=O)c2)nc1N1CCN(c2ccccc2)CC1", "target": "EGFR G719C", "read-out": "binding", "method": "competition with immobilised ligand", "concentration": "1 µM", "remaining binding [%]": 100}
{"Compound": "O=C(NCCCN1CCOCC1)c1ccc(Nc2ncc(Cl)c(-c3ccc(Cl)s3)n2)cc1", "target": "EGFR L858R", "read-out": "binding", "method": "competition with immobilised ligand", "concentration": "1 µM", "remaining binding [%]": 82}
{"Compound": "C[C@@H]1CCN(c2nccc(-c3cnn4ncccc34)n2)C1", "target": "EGFR T790M", "read-out": "binding", "concentration": "1 µM", "remaining binding [%]": 79}
{"Compound": "Cc1cnc(Nc2ccc(C(=O)N3CCC(N4CCCC4)CC3)cc2)nc1-c1cc2ccccc2s1", "target": "EGFR L858R/T790M", "read-out": "binding", "method": "competition with immobilised ligand", "concentration": "1 µM", "remaining binding [%]": 59}
{"Compound": "CC(C)(C)c1ccc(-c2nc(CBr)nn2-c2cccc(O)c2)cc1", "target": "EGFR L858R", "read-out": "cell-free assay", "method": "competition with immobilised ligand", "concentration": "10 µM", "remaining binding [%]": 78}
{"Compound": "CC(=O)Nc1c(C(C)=O)c(=O)n(C)c2nc(-c3ccc(Cl)cc3Cl)c(-c3ccc(Cl)cc3)cc12", "target": "EGFR del747-750/T751S", "read-out": "cell-free assay", "method": "competition with immobilised ligand", "concentration": "1 µM", "remaining binding [%]": 100}
{"Compound": "F[C@@H]1CCN(c2nccc(-c3cnn4ncccc34)n2)C1", "target": "EGFR G719S", "read-out": "binding", "concentration": "1 µM", "remaining binding [%]": 100}
{"Compound": "O=C(NCC1CCOCC1)c1n[nH]cc1NC(=O)c1c(F)cccc1F", "target": "EGFR L858R/T790M", "read-out": "binding", "method": "competition with immobilised ligand", "concentration": "1 µM", "remaining binding [%]": 97}
{"Compound": "O=C(NC[C@@H]1[C@H]2CN(C(=O)OCc3cc(C(F)(F)F)cc(C(F)(F)F)c3)C[C@@H]12)c1ccc2[nH]nnc2c1", "target": "EGFR L858R/T790M", "read-out": "cell-free assay", "method": "competition with immobilised ligand", "concentration": "1 µM", "remaining binding [%]": 80}
{"Compound": "O=C(c1ccc(Nc2nccc(-c3cc4ccccc4s3)n2)cc1)N1CCC(N2CCCC2)CC1", "target": "Epidermal growth factor receptor (EGFR, Homo sapiens, UniProt P00533, del746-750)", "read-out": "binding", "method": "competition with immobilised ligand", "concentration": "1 µM", "remaining binding [%]": 100}
{"Compound": "NS(=O)(=O)c1cc(NC(=O)Cc2ccccc2)ccc1Oc1cccc(Cl)c1", "target": "EGFR G719C", "read-out": "cell-free assay", "method": "competition with immobilised ligand", "concentration": "1 µM", "remaining binding [%]": 63}
{"Compound": "O=C(c1ccc(Nc2ncc(Cl)c(-c3cc4ccccc4s3)n2)cc1)N1CCC(N2CCCC2)CC1", "target": "EGFR del747-750/T751S", "read-out": "binding", "method": "competition with immobilised ligand", "concentration": "1 µM", "remaining binding [%]": 89}
{"Compound": "CN(C)c1nccc(-c2cnc3ncccn23)n1", "target": "Epidermal growth factor receptor (EGFR, Homo sapiens, UniProt P00533)", "read-out": "binding", "concentration": "1 µM", "remaining binding [%]": 63}
{"Compound": "CNC(=O)[C@@H]1CC[C@@H](n2c(-c3ccc4cnccc4c3)nc3ccc(C(=O)NCc4cccc(C(N)=O)c4)cc32)C1", "target": "EGFR L861Q", "read-out": "binding", "method": "competition with immobilised ligand", "concentration": "1 µM", "remaining binding [%]": 100}
{"Compound": "O=C1CCc2cc(Nc3cc(OC4CCOCC4)c([N+](=O)[O-])cc3Cl)ccc2N1", "target": "EGFR L861Q", "read-out": "cell-free assay", "method": "competition with immobilised ligand", "concentration": "1 µM", "remaining binding [%]": 100}
{"Compound": "O=C(Nc1c[nH]nc1C(=O)NC1CCNCC1)c1cc(F)cc(F)c1", "target": "EGFR L861Q", "read-out": "binding", "method": "competition with immobilised ligand", "concentration": "1 µM", "remaining binding [%]": 100}
{"Compound": "N[C@@H]1CCN(c2nccc(-c3cnn4ncccc34)n2)C1", "target": "EGFR L858R", "read-out": "binding", "concentration": "1 µM", "remaining binding [%]": 74}
{"Compound": "O=C(O)c1cc(-c2ccc(C3CCNCC3)cc2)c2ccc(-c3ccc(C(F)(F)F)cc3)cc2c1", "target": "EGFR G719S", "read-out": "cell-free assay", "method": "competition with immobilised ligand", "concentration": "1 µM", "remaining binding [%]": 100}
